From PubChem BioAssay AID624205 (Southern Research Specialized Biocontainment Screening …, 2012) come the findings set out here.

Several values for one entry are separate records, joined by “and”; a condition that tells them apart may be missing. Identical values can stand only once. Records with an inconclusive call do not appear. Activity calls are given as the source filed them.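 The calls were made as follows: active = viability under 80% at one or more tested concentrations, counted as toxic; inconclusive = replicate runs disagree on the viability criterion; inactive = viability at or above 80% at every dose.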

A short description of experiment [1]: viability loss in Vero kidney cells – cell-based, set 3, cytotoxicity control for PfM18AAP inhibitor project, dose response (AID 624205). As to conditions: Vero E6 viability, CellTiter-Glo luminescence, 72 h; at 50 µM (top of the series). An outline of the steps: (§1)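 assay system = Vero E6 cells, viability assay | input = 3000 cells per well | doses = compound dose series in 2-fold dilution steps | technique = CellTiter-Glo luminescence for viable cell content | timing = 72 h compound exposure at 37 °C with 5% CO2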
In general terms: ATP-based viability assays read luminescence as a measure of living cells.

For experiment [2], the system named is Vero E6 viability, CellTiter-Glo luminescence, 72 h. The experiment is described as above. An outline of the steps:
as §1

With `Cc1cc(N(C)CCc2ccc(O)c(O)c2)c2ccccc2n1`, in experiment [1], the viability was 89.8% (inactive).

`CCOc1ccc2nccc(N(C)CCc3ccc(OC)c(OC)c3)c2c1`: the CC50 in experiment [2] is 41 µM.

As to `Nc1c2ccccc2nc2ccccc12`, in experiment [2], the 50% cytotoxic concentration (CC50) was 10.3 µM.

With `CCN(CCc1ccc(O)c(O)c1)c1c2ccccc2nc2ccccc12`, the CC50 in experiment [2] was 34.6 µM.

Consider `CCN(CCc1ccc(OC)c(OC)c1)c1c2ccccc2nc2ccccc12`, for which the CC50 in experiment [2] is 15.4 µM.

`Oc1cccc(CCNc2ccnc3ccccc23)c1O`: the viability in experiment [1] was 93.2% (inactive).

On to `COc1ccc(CCN(C)c2c3ccccc3nc3ccccc23)cc1OC`, for which the CC50 in experiment [2] is 12.9 µM and 9.77 µM.

For the molecule `COc1ccc(CCCN(C)c2c3ccccc3nc3ccccc23)cc1OC`, in experiment [2], the CC50 was 9.23 µM.

With `COc1ccc(CCN(C)c2cc(C)nc3ccccc23)cc1OC`, the viability in experiment [1] is 80.7% (inactive).

Regarding `COc1cc(Br)c(CCNc2c3c(nc4ccccc24)CCCC3)cc1OC`, the CC50 in experiment [2] was 20.1 µM.

In the case of `CN(CCc1ccc(O)c(O)c1)c1ccnc2c(F)cccc12`, the viability in experiment [1] was 86% (inactive).

As to `CN(CCCc1ccc(O)c(O)c1)c1ccnc2ccccc12`, in experiment [1], the viability was 88.4% (inactive).

`COc1cc(Br)c(CCNc2ccnc3ccccc23)cc1OC`: the 50% cytotoxic concentration (CC50) in experiment [2] is 15.9 µM.

As for `COc1ccc(C2CCN(c3ccnc4ccccc34)CC2)cc1OC`, the CC50 in experiment [2] is 23.7 µM.

On to `COc1ccc(CCN(C)c2ncnc3ccccc23)cc1OC`, for which the viability in experiment [1] was 85.7% (inactive).

Consider `Cc1cccc2c(NCCc3ccc(O)c(O)c3)ccnc12`, for which the viability in experiment [1] is 95.1% (inactive).

For the molecule `CN(CCc1ccc(O)c(O)c1)c1ncnc2ccccc12`, the viability in experiment [1] is 95.4% (inactive).

Turning to `COc1ccc(CCNc2ccnc3cc(Cl)ccc23)cc1OC`, the CC50 in experiment [2] is 41.6 µM.

For the molecule `CN(CCCc1ccc(O)c(O)c1)c1c2ccccc2nc2ccccc12`, the 50% cytotoxic concentration (CC50) in experiment [2] is 21.9 µM.

`COc1ccc(CCNC(=O)c2cc(C)ccc2N)cc1OC`: in experiment [1], the viability is 95.6% (inactive).

Turning to `COc1cc(Br)c(CCNc2c3ccccc3nc3ccccc23)cc1OC`, the half-maximal cytotoxic concentration (CC50) in experiment [2] is 5.03 µM.

With `CCN(CC)Cc1cc(Nc2ccnc3cc(Cl)ccc23)ccc1O`, the cytotoxic concentration (CC50) in experiment [2] was 40.1 µM.

For the molecule `Oc1ccc(CCCNc2c3c(nc4ccccc24)CCCC3)cc1O`, in experiment [1], the viability is 92.3% (inactive).

Consider `CC(C)(CNc1ccnc2ccccc12)c1ccc(O)c(O)c1`, for which the CC50 in experiment [2] was 15 µM.

Turning to `CC(Cc1ccc(O)c(O)c1)Nc1ccnc2ccccc12` (stereo not given), in experiment [1], the viability is 83.9% (inactive).

What is called viability is a per cent measure of how many cells are alive, often set against a control. The term CC50 denotes the concentration giving 50% cytotoxicity.
